Among the data in ChEMBL document CHEMBL4706595, “1,3-Oxazine-2-one derived dual-targeted molecules against replicating and non-replicating forms of Mycobacterium tuberculosis” (Eur J Med Chem, 2020) are MIC values, retold here.

As a reminder, the MIC is the lowest concentration that inhibits growth of the organism.

For assay [1], the system named is Mycobacterium tuberculosis. In words: Antimycobacterial activity against isoniazid-resistant Mycobacterium tuberculosis H37Rv ATCC 35822 assessed as inhibition of bacterial growth by agar plate dilution method. Format: functional. The method, boiled down: (§1)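 MIC determined by agar plate dilution method; isoniazid and rifampin run as references.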
The test system of assay [2] is Mycobacterium tuberculosis. In words: Antimycobacterial activity against rifampicin-resistant Mycobacterium tuberculosis H37Rv ATCC 35838 assessed as inhibition of bacterial growth by agar plate dilution method. Format: functional. The method, boiled down: as §1

In brackets after ≈: the same amount, converted by molar mass.

Consider `CC(C)=CCC/C(C)=C/CC/C(C)=C/COc1ccc(C(=O)OCCCOc2cccc(Nc3nc4ccccc4c(=O)o3)c2)cc1`, for which the minimal inhibitory concentration (MIC) stood at 2.3 µg/mL (≈ 3.61 µM) in assay [1] and 1.8 µg/mL (≈ 2.83 µM) in assay [2].
Taken in the same sequence, the figures for `CO[C@H]1/C=C/O[C@@]2(C)Oc3c(C)c(O)c4c(O)c(c(/C=N/N5CCN(C)CC5)c(O)c4c3C2=O)NC(=O)/C(C)=C\C=C\[C@H](C)[C@H](O)[C@@H](C)[C@@H](O)[C@@H](C)[C@H](OC(C)=O)[C@@H]1C` [RIFAMPIN] were 0.03 µg/mL (≈ 0.0365 µM) and over 2 µg/mL.
Taken in the same sequence, the figures for `CC(C)=CCC/C(C)=C/COc1ccc(C(=O)OCCCOc2cccc(Nc3nc4ccccc4c(=O)o3)c2)cc1` were 4.4 µg/mL (≈ 7.74 µM) and 2.6 µg/mL (≈ 4.57 µM).
Taken in the same sequence, the figures for `NNC(=O)c1ccncc1` [ISONIAZID] were over 8 µg/mL and 0.25 µg/mL (≈ 1.82 µM).
